Source: ChEMBL document CHEMBL5120974, “Antitubercular Activity of Novel 2-(Quinoline-4-yloxy)acetamides with Improved Drug-Like Properties” (ACS Med Chem Lett, 2022)
Values after ≈ are worked out from the molar mass of the structure shown.

What was measured:
Assay type in all cases: functional
[1] = test system: Mycobacterium tuberculosis; test: Antitubercular activity against Multidrug-resistant Mycobacterium tuberculosis clinical isolate PT12 assessed as bacterial growth inhibition incubated for 7 days by resazurin dye based assay; details: PT12, 168 h, time 7 day
[2] = test system: Mycobacterium tuberculosis; test: Antitubercular activity against Multidrug-resistant Mycobacterium tuberculosis clinical isolate PT2 assessed as bacterial growth inhibition incubated for 7 days by resazurin dye based assay; details: PT2, 168 h, time 7 day
[3] = test system: Mycobacterium tuberculosis; test: Antitubercular activity against Multidrug-resistant Mycobacterium tuberculosis qcrB-T313A mutant assessed as bacterial growth inhibition incubated for 7 days by resazurin dye based assay; details: time 7 day
Procedure, shortened: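 MIC measured against a spontaneous mutant selected for resistance to 2-(quinolin-4-yloxy)acetamides, with a fully sequenced genome and a single qcrB change (ACC to GCC at nucleotide 937, T313A substitution).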

[4] = test system: Mycobacterium tuberculosis; test: Antitubercular activity against Multidrug-resistant Mycobacterium tuberculosis clinical isolate PT20 assessed as bacterial growth inhibition incubated for 7 days by resazurin dye based assay; details: PT20, 168 h, time 7 day

Compound	MIC [1] [µM]	MIC [2] [µM]	MIC [3] [µM]	MIC [4] [µM]
CCc1cc(OCC(=O)Nc2ccc(N3CCCCC3)cc2)c2cc(OC)ccc2n1	0.19 (≈ 0.0797 µg/mL)	< 0.04	>23.8	< 0.04
COc1ccc2nc(C)cc(OCC(=O)Nc3ccc(N4CCCCC4)cc3)c2c1	0.19 (≈ 0.077 µg/mL)	< 0.04	>24.7	< 0.04
NNC(=O)c1ccncc1 [ISONIAZID]	146 (≈ 20 µg/mL)	–	2.3 (≈ 0.315 µg/mL)	–
CO[C@H]1/C=C/O[C@@]2(C)Oc3c(C)c(O)c4c(O)c(c(/C=N/N5CCN(C)CC5)c(O)c4c3C2=O)NC(=O)/C(C)=C\C=C\[C@H](C)[C@H](O)[C@@H](C)[C@@H](O)[C@@H](C)[C@H](OC(C)=O)[C@@H]1C [RIFAMPIN]	> 48.6	> 48.6	–	> 48.6
